Experimental data pooled from the literature.

Cn1cnc(Cn2c(=O)[nH]/c(=N\c3cc4cn(C)nc4cc3Cl)n(Cc3cc(F)c(F)cc3F)c2=O)n1 — half-life (male Sprague-Dawley rat; plasma; oral; 25 mg/kg): 3.86 h
COc1ccc2c3c1O[C@H]1C[C@@H](OC(=O)c4ccccc4)C=C[C@@]31CCN(C)C2 — half-life (rat; brain; intravenous; 5 mg/kg): 1.95 h
CCN1CC2(CCN(CCc3cc(F)ccc3F)CC2)O[C@H](C)C1=O — half-life (Wistar rat; plasma; intraperitoneal; 3 mg/kg; single dose): 0.333 h
CCCC[C@@H]1NC(=O)[C@H](Cc2ccc(O)cc2)NC(=O)[C@@H]2CCCN2C(=O)[C@H](CC(=O)O)NC(=O)[C@H](C)NC(=O)[C@H](Cc2ccccc2)NC(=O)[C@@H]2CSCCC(=O)N3CN(CN(C3)C(=O)CCSC[C@H](NC(C)=O)C(=O)N[C@@H](CC(C)(C)C)C(=O)N[C@@H](CCC(=O)O)C(=O)N[C@@H](CCC(=O)O)C(=O)N[C@H](CCCCNC(=O)CCc3cn(CCOCCOCCOCCOCCOCCC(=O)N[C@H]4CSCCC(=O)N5CN6CN(C5)C(=O)CCSC[C@H](NC(=O)[C@@H](CC(=O)O)NC(=O)[C@H](Cc5cccc7ccccc57)NC(=O)[C@@H]5CCCN5C4=O)C(=O)N[C@@H](CCSC)C(=O)N[C@@H](CCCCNC(=N)N)C(=O)N[C@@H](CC(=O)O)C(=O)N[C@@H](Cc4c[nH]c5ccccc45)C(=O)N[C@@H](CO)C(=O)N[C@@H]([C@@H](C)O)C(=O)N4CCC[C@H]4C(=O)N4C[C@H](O)C[C@H]4C(=O)N[C@@H](Cc4c[nH]c5ccccc45)C(=O)N[C@H](C(N)=O)CSCCC6=O)nn3)C(=O)N3CCC[C@H]3C(=O)N[C@@H](Cc3ccc(O)cc3)C(=O)N2)C(=O)CCSC[C@@H](C(N)=O)NC1=O — half-life (rat; plasma; intravenous; 2 mg/kg): 1.7 h
CN1CCN(Cc2ccc(NC(=O)c3cncc(C#Cc4cnc(N)c5ncccc45)c3)cc2C(F)(F)F)CC1 — half-life (rat; plasma; intravenous; 2 mg/kg): 3.4 h
CCCC[C@@H]1NC(=O)[C@H](Cc2ccc(O)cc2)NC(=O)[C@@H]2CCCN2C(=O)[C@H](CC(=O)O)NC(=O)[C@H](C)NC(=O)[C@H](Cc2ccccc2)NC(=O)[C@@H]2CSCCC(=O)N3CN(CN(C3)C(=O)CCSC[C@H](NC(C)=O)C(=O)N[C@@H](CC(C)(C)C)C(=O)N[C@@H](CCC(=O)O)C(=O)N[C@@H](CCC(=O)O)C(=O)N[C@H](CCCCNC(=O)CCc3cn(CCOCCOCCOCCN(CCOCCOCCOCCC(=O)N[C@H]4CSCCC(=O)N5CN6CN(C5)C(=O)CCSC[C@H](NC(=O)[C@@H](CC(=O)O)NC(=O)[C@H](Cc5cccc7ccccc57)NC(=O)[C@@H]5CCCN5C4=O)C(=O)N[C@@H](CCSC)C(=O)N[C@@H](CCCCNC(=N)N)C(=O)N[C@@H](CC(=O)O)C(=O)N[C@@H](Cc4c[nH]c5ccccc45)C(=O)N[C@@H](CO)C(=O)N[C@@H]([C@@H](C)O)C(=O)N4CCC[C@H]4C(=O)N4C[C@H](O)C[C@H]4C(=O)N[C@@H](Cc4c[nH]c5ccccc45)C(=O)N[C@H](C(N)=O)CSCCC6=O)CCOCCOCCOCCn4cc(CCC(=O)NCCCC[C@H]5NC(=O)[C@H](CCC(=O)O)NC(=O)[C@H](CCC(=O)O)NC(=O)[C@H](CC(C)(C)C)NC(=O)[C@@H](NC(C)=O)CSCCC(=O)N6CN7CN(C6)C(=O)CCSC[C@H](NC(=O)[C@H](Cc6ccc(O)cc6)NC(=O)[C@@H]6CCCN6C5=O)C(=O)N[C@@H](Cc5ccccc5)C(=O)N[C@@H](C)C(=O)N[C@@H](CC(=O)O)C(=O)N5CCC[C@H]5C(=O)N[C@@H](Cc5ccc(O)cc5)C(=O)N[C@@H](CCCC)C(=O)N[C@H](C(N)=O)CSCCC7=O)nn4)nn3)C(=O)N3CCC[C@H]3C(=O)N[C@@H](Cc3ccc(O)cc3)C(=O)N2)C(=O)CCSC[C@@H](C(N)=O)NC1=O — half-life (rat; plasma; intravenous; 2 mg/kg): 2.1 h
O=C(Nc1cccnn1)N1CCN([C@@H]2CCOc3cc(C(F)(F)F)ccc32)CC1 — half-life (male Sprague-Dawley rat; plasma; oral; 1 mg/kg): 5.5 h
Cl.Cl.O=C(CCN1CCCCC1)c1ccc(-c2ccc(C(=O)CCN3CCCCC3)cc2)cc1 — half-life (Sprague-Dawley rat; plasma; oral; 50 mg/kg): 7.54 h
O=C([O-])C(=O)[O-].[NH-][C@@H]1CCCC[C@H]1[NH-].[Pt+4] (relative stereo) — half-life (rat; plasma; oral; 10 mg/kg): 1.53 h
Cc1ncc(C)n2nc(/C=C/c3nc(N4CCCC4)cc(N4CCOCC4)n3)nc12 — half-life (male Sprague-Dawley rat; plasma; oral; 0.3 mg/kg): 6 h
N=c1c2c(-c3ccccc3)c(-c3ccccc3)n(Cc3ccccc3)c2ncn1[C@H]1CC[C@H](O)CC1 — half-life (male Sprague-Dawley rat; plasma; intravenous; 2 mg/kg; single dose): 8.9 h
[2H]C([2H])(c1cc(F)c(F)cc1F)n1c(=O)n(Cc2ncn(C)n2)c(=O)[nH]/c1=N\c1cc2cn(C)nc2cc1Cl — half-life (male Sprague-Dawley rat; plasma; oral; 25 mg/kg): 4.16 h
CCCCCn1cc(C(=O)Nc2cccc3ccccc23)c2ccccc21 — half-life (male Long-Evans rat; plasma; intraperitoneal; 3 mg/kg): 11.6 h
COC(=O)C(NC(=O)c1cn(CCCCCF)c2ccccc12)C(C)(C)C (stereo not shown) — half-life (male Sprague-Dawley rat; plasma; subcutaneous; 50 µg/kg): 6.89 h
[2H]C([2H])([2H])n1cc2cc(Nc3nc(=O)n(Cc4ncn(C)n4)c(=O)n3Cc3cc(F)c(F)cc3F)c(Cl)cc2n1 — half-life (male Sprague-Dawley rat; plasma; oral; 25 mg/kg): 3.39 h
CC(C)C[C@@H]1NC(=O)[C@H](CC(=O)O)NC(=O)[C@H](Cc2ccccc2)NC(=O)[C@H](Cc2c[nH]cn2)NC(=O)[C@H]([C@@H](C)O)NC(=O)[C@H](Cc2ccccc2)NC(=O)[C@@H](NC(=O)[C@H](C)NC(=O)COCCOCCNC(=O)COCCOCCNC(=O)CC[C@H](NC(=O)CCCCCCCCCCCCCCCCC(=O)O)C(=O)O)CSSC[C@@H](C(=O)O)NC(=O)[C@H](Cc2ccccc2)NC(=O)[C@@H]2CCCN2C(=O)[C@H](Cc2c[nH]c3ccccc23)NC(=O)[C@H](CC(C)C)NC1=O — half-life (male Sprague-Dawley rat; plasma; intravenous): 4.17 h
